# Laboratory results reported in PubChem BioAssay AID602194 (The Scripps Research Institute Molecular Screening Center, 2012).
# The whole screen tested about 2,400 compounds, of which about 140 (5.8%) were called active. These entries were drawn from the full list. Unmarked numbers belong to inactive results.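 Rule for the calls: active = mean activation across replicates exceeds the hit threshold derived in the earlier primary screen (cut at about 18% in these data); inactive = the rest.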
# Target: Mu-type opioid receptor (Homo sapiens) + Delta-type opioid receptor (Homo sapiens) (UniProt P35372+P41143)
# Test: OPRM1-OPRD1 heterodimer beta-arrestin recruitment activators – cell-based, luminescence, counter-screen for MC4R biased agonist project (AID 602194);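 note: 100% = deltorphin B at 0.9 µM final and 0% = DMSO alone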
# Settings: U2OS PathHunter beta-arrestin, beta-gal luminescence; at 9.2 µM; stronger effect = higher value; percent of deltorphin B response, DMSO zero
# Method in brief: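 Material: U2OS Mu-Delta cells coexpressing OPRM1, OPRD1 and beta-arrestin. Schedule: 23 h growth, 3 h compound 37 °C, 1 h detection. Measured by: beta-gal complementation luminescence. Read-out: percent activation, mean of triplicates, scaled between DMSO and Deltorphin B. Control set: Deltorphin B high, DMSO low. Repeats: three replicates.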
# Sequence of Mu-type opioid receptor (Homo sapiens) + Delta-type opioid receptor (Homo sapiens) (P35372 whole entry, looked up): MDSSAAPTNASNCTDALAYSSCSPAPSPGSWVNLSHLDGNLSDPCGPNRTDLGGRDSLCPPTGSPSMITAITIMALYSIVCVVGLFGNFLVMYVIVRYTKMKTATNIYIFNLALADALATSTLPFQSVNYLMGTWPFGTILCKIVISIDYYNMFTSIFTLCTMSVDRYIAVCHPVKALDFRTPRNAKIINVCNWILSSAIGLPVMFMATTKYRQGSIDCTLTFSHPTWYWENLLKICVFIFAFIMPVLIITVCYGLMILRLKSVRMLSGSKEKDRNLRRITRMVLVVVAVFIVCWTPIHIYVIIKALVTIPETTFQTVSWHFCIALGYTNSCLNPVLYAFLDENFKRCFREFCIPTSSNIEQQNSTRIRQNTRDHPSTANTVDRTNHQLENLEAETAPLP
# Sequence of Mu-type opioid receptor (Homo sapiens) + Delta-type opioid receptor (Homo sapiens) (P41143 whole entry, looked up): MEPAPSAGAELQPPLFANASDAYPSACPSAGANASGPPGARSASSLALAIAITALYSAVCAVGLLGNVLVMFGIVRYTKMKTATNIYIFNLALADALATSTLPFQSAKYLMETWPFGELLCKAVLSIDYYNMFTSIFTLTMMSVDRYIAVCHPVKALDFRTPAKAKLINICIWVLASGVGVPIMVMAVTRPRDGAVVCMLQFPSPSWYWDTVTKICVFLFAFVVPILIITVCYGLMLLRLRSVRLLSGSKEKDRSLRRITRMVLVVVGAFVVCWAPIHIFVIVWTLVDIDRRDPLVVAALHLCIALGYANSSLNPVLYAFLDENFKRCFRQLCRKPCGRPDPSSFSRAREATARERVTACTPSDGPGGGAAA
row,Structure (SMILES),activation
1,NC(N)=Nc1nc(-c2ccccc2)c2cc(Cl)ccc2n1,5.11%
2,Cc1cc(C)cc(C(=O)OCC(=O)NCCNC(=O)COC(=O)c2cc(C)cc(C)c2)c1,3.35%
3,CC(=O)Nc1cc(-c2ccccc2N(C)C)cn2c(-c3ccc(F)c(Cl)c3)cnc12,4.79%
4,CCN1C[C@@H]2[C@@H]3C(=O)N(Cc4ccccc4)C(=O)[C@@H]3[C@](Cc3ccccc3)(C(=O)OC)N2C1=NC1CCCCC1,5.52%
5,COc1cc(/C=C(\C#N)C(=O)Nc2ccc3ccccc3c2)c([N+](=O)[O-])cc1OC,10.3%
6,CSc1ccc(S(=O)(=O)NCc2ccc(Cl)cc2)cc1,8.41%
7,CCc1ccc(Nc2ncc3c(n2)CC(c2ccco2)CC3=O)cc1 (stereo not given),13.5%
8,COc1ccc(C(N)c2csc(NC(=O)Nc3cccc(C(F)(F)F)c3)n2)cc1 (stereo not given),13.5%
9,O=C(CCCCCN1C(=O)c2cccc3cccc(c23)C1=O)NCc1ccco1,9.12%
10,CCN(CC)S(=O)(=O)c1ccc(C)c(NC(=O)COc2ccc(Br)cc2Cl)c1,6.67%
11,CC(C)c1ccc2c(c1)c(SC(C)(C)C)c(CC(C)(C)C(=O)O)n2Cc1ccc(Cl)cc1,4.65%
12,C=CCn1c(SCC(=O)c2ccc(Br)cc2)nnc1C(C)NC(=O)Cc1ccc(OC)cc1 (stereo not given),7.14%
13,Cc1c(-c2ccccc2)n[nH]c1C(=O)N=Nc1c(O)[nH]c2ccccc12,8.27%
14,CN(C)CCNC(=O)c1cccc(-c2cnc3c(NC=O)cc(-c4cccc(C(F)(F)F)c4)cn23)c1,7.61%
15,CCCOc1ccc(C(=O)C(CCC(CNCC)C(=O)c2ccc(OCCC)cc2)CNCC)cc1 (stereo not given),17.3%
16,O=C(CCCn1c(SCC(=O)c2ccc(F)cc2)nc2ccccc2c1=O)NCc1ccco1,33.1% (active)
17,O=C(N/N=C/c1ccc(OC(=O)c2ccccc2Cl)cc1)c1ccc(O)cc1,6.45%
18,O=C(CCCN1C(=O)/C(=C/c2cccs2)SC1=S)Nc1ccc(O)cc1,1.75%
19,CCc1ccc2c(c1)cc(CN(C(=S)Nc1ccccc1Cl)C1CC1)c1nnnn12,2.95%
20,COC(=O)c1sccc1NC(=O)c1cc(OC)c(OC)c(OC)c1,2.04%
21,N#CC(=C1SC=CS1)c1nc(-c2ccccc2)cs1,3.11%
22,Cc1ccc([C@H]2C[C@H](O)[C@@H](n3cc(COC(=O)c4ccccc4)nn3)CN2C(=O)C2CCCCC2)cc1,5.71%
23,Cc1ccc(-n2nc3cc(Cl)c(NC(=O)c4ccco4)cc3n2)cc1,0.83%

row,Structure (SMILES),activation
1,Cc1ccc(CCC(=O)Nc2ncc(Cc3cc(Cl)ccc3Cl)s2)o1,10.6%
2,Oc1ccccc1N1CCN(c2ncnc3sc(-c4ccccc4)cc23)CC1,3.28%
3,COc1cccc(-c2cnc3c(NC(C)=O)cc(-c4cc(F)ccc4OC)cn23)c1,3.13%
4,COc1cccc(CNC(=O)c2nnn(CC(=O)Nc3cc(Cl)ccc3C)c2N)c1,11.8%
5,Cc1ccc(Sc2ccc(NC(=O)c3ccc(F)cc3)cc2C#N)cc1,4.2%
6,O=C(Nc1sc2c(c1-c1nc3ccccc3[nH]1)CCCC2)C1CC1,4.53%
7,Clc1ccccc1Nc1nc(NCc2cccs2)nc2ccsc12,5.36%
8,COc1ccc(S(=O)(=O)N2CCC(C(=O)OCC(=O)c3ccccc3)CC2)cc1[N+](=O)[O-],4.26%
9,COc1ccc(C(=O)n2nc(-c3ccc(C)cc3)nc2N)cc1OC,4.64%
10,COc1cccc(NC(=S)NC(=O)c2c(Cl)c(C)nn2C)c1,3.17%
11,Cc1ccccc1NC(=O)c1ccc(COc2ccc3c(C)cc(=O)oc3c2)cc1,12.7%
12,Cc1csc(NC(=O)c2ccc(-c3ccc(Cl)cc3Cl)o2)n1,5.41%
13,O=C(Nc1nc(-c2ccc(-c3ccccc3)cc2)cs1)c1cnccn1,2.08%
14,CCCCNc1c(-c2cccc(Sc3ccc(OC)cc3)c2)nc2ccccn12,6.07%
15,CCN(CC)c1ccc(C(=O)N/N=C/c2ccc(N3CCOCC3)cc2)cc1,13.2%
16,COc1c(Cl)cc(C(=O)Nc2ccc(Cl)cn2)cc1Cl,7.15%
17,O=C(CCCCCn1c(=S)[nH]c2cc3c(cc2c1=O)OCO3)N1CCN(c2ccc(F)cc2)CC1,3.68%
18,Cc1cc(/C=C(/C#N)C(=O)Nc2ccc(Cl)cc2)c(C)n1-c1cccnc1,4.36%
19,O=C(CCCN1C(=O)/C(=C\c2ccco2)SC1=S)Nc1cccc2ccccc12,4.3%
20,O=C(OCc1cn(-c2ccc(Cl)c(Cl)c2)nn1)c1ccccc1Cl,3.56%
21,CCN1CCN(CCNC(=O)c2ccc(/C=C3/Sc4ccccc4N(Cc4cccc(C)c4)C3=O)cc2)CC1,4.15%
22,Cc1ccc(-c2csc(NC(=O)Cn3[nH]c(=O)c4ccccc4c3=O)n2)cc1,6.76%
23,Cc1cccc(C)c1OC(=O)CSc1nnc(-c2ccccc2)o1,3.88%

row,Structure (SMILES),activation
1,Cc1ccsc1/C=N/Nc1ccc(Cl)nn1,5.93%
2,CCCCCCCCCCOC(=O)Cn1c(COc2cccc(OC)c2)[n+](C)c2ccccc21,19.9% (active)
3,CC(C)Oc1c(Br)cc(Br)cc1/C=N/NC(N)=S,9.18%
4,COc1ccc(OCC(=O)Nc2ccc(N3CCC(C)CC3)cc2)cc1,2.59%
5,COc1ccc(Cc2nnc(NC(=O)c3ccc(OC)cc3OC)s2)cc1,4.47%
6,CC(=O)Nc1ccc(-c2csc(NC(=O)Nc3ccccc3)n2)cc1,4.45%
7,CCCCCCCCCCOC(=O)Cn1c(COc2ccc(C)cc2)[n+](C)c2ccccc21,22.4% (active)
8,COC(=O)c1c(C)[nH]c(C(=O)/C=C/c2ccc(Cl)cc2)c1C,4.27%
9,Cc1ccc(C(=O)Nc2ccc(NC(=O)c3cccs3)cc2)c(C)c1,6.51%
10,COc1ccc(S(=O)(=O)N/N=C\c2ccc(OC)c(COc3ccc(C)cc3[N+](=O)[O-])c2)cc1,3.27%
11,COc1ccc(Cl)cc1-n1c(C)cc(C(=O)OCC(=O)N2CC(=O)Nc3ccccc32)c1C,3.77%
12,CCn1c(SCC(=O)Nc2cccc(F)c2)nnc1-c1cc2cc(Br)ccc2o1,6.83%
13,CC(=O)c1cccc(-c2cnc3c(NC=O)cc(-c4ccc(N(C)C)cc4)cn23)c1,2.52%
14,COc1ccccc1-c1cc(NC(C)=O)c2ncc(-c3ccc(F)cc3)n2c1,4.19%
15,Cn1c(=S)sc2ccc3ccccc3c21,6.66%
16,Cc1ccc(Nc2nnc(SCC(=O)c3cc4ccccc4o3)s2)cc1C,4.48%
17,CSc1ccc(/C=N\NC(=O)COc2ccc(Cl)cc2Br)cc1,5.52%
18,COc1cccc2sc(N(CCCN(C)C)C(=O)C(c3ccccc3)c3ccccc3)nc12,9.67%
19,Clc1ccc(Nc2ncnc3c2nnn3Cc2ccccc2)cc1,5.74%
20,CCOc1ccc(/C=C/C(=O)OCC(=O)c2ccccc2OC)cc1OC,3.55%
21,CCOC(=O)c1nn(-c2ccccc2F)c2nc(Nc3ccccc3)cc(=O)n12,17.8%
22,O=C(NCCc1c[nH]c2ccc(Cl)cc12)c1ccc([N+](=O)[O-])cc1,15.2%
23,COc1ccc2sc(-c3ccc(S(C)(=O)=O)cc3)c(C#Cc3cncn3C)c2c1,9.34%

row,Structure (SMILES),activation
1,COc1ccc(Cn2c(C)c(C)c(C#N)c2NC(=O)Nc2ccc(F)cc2)cc1,7.17%
2,Cc1ccc(S(=O)(=O)NCCC(=O)Nc2ccc(C)c(Cl)c2)cc1C,10.4%
3,COc1ccc2nc(NC(=O)c3ccc(Br)s3)sc2c1,8.88%
4,CCOC(=O)c1c(-c2ccccc2)oc2cc(Br)c(O)c(C=O)c12,3.34%
5,COc1ccc(Nc2ncnc3sc(-c4ccccc4)cc23)c(OC)c1,3.93%
6,COc1ccc(-c2cc(NC=O)c3ncc(-c4ccccc4)n3c2)cc1OC,3.12%
7,O=C(NC(c1ccc(-c2ccccc2)cc1)c1cnccn1)C1CCN(CCOc2ccc(Cl)cc2Cl)CC1 (stereo not given),9.53%
8,COc1ccc(C(=O)c2oc3ccc(Br)cc3c2NC(C)=O)cc1,1.7%
9,COc1cccc(CNCCc2c[nH]c3ccccc23)c1OCc1ccccc1F,39.6% (active)
10,O=C(c1cc(-c2cccc(O)c2)on1)N1CCc2ccccc2C1,11.4%
11,O=C(Nc1ccc2oc(-c3ccc4ccccc4c3)nc2c1)c1cccs1,5.63%
12,Cc1ccc(-c2csc(SCC(=O)Nc3cc(C)on3)n2)cc1,7.19%
13,CCC(=O)c1cc2c(cc1NC(=O)c1cccs1)OCCO2,3.16%
14,CC(=O)Nc1cc(-c2ccccc2F)cn2c(-c3cccc(C(F)(F)F)c3)cnc12,2.54%
15,Cc1nn2cc(-c3ccc(Cl)cc3)cnc2c1Br,2.93%
16,CSc1nc2sc3c(c2c(=O)[nH]1)CCc1ccccc1-3,7.74%
17,CCCCN1CC(C)(C)[C@H](CC(=O)Nc2ccc(Br)cc2)C1=O,4.9%
18,COc1ccc(/C=N/NC(=O)Nc2ccc3nsnc3c2)c(OC)c1,3.63%
19,Brc1ccc(-c2csc(N/N=C/c3cccnc3)n2)cc1,5.84%
20,Cc1cc(OCc2cc(C(=O)NCc3cc(C(C)C)no3)no2)cc(C)c1Cl,3.52%
21,O=C(NC(=S)Nc1cccc2c(O)cccc12)c1cccc(Br)c1,8.2%
